From ChEMBL document CHEMBL4152269, “New N-phenylpyrrolamide DNA gyrase B inhibitors: Optimization of efficacy and antibacterial activity” (Eur J Med Chem, 2018) come the findings set out here.

Assay [1] deals with Escherichia coli. In words: Growth inhibition of lpxC deficient Escherichia coli JD17464 at 50 uM after 24 hrs by broth microdilution method relative to control. It is filed as functional. Conditions: JD17464, 24 h, read-out: GI.
For assay [2], the target named is DNA gyrase subunit B (Staphylococcus aureus, UniProt P0A0K8). Description: Inhibition of Staphylococcus aureus DNA gyrase B preincubated for 10 mins followed by ATP addition measured after 30 mins by purine nucleoside phosphorylase enzyme coupled spectrophotometric method.
Chain of DNA gyrase subunit B (Staphylococcus aureus, UniProt P0A0K8) (P0A0K8 whole entry): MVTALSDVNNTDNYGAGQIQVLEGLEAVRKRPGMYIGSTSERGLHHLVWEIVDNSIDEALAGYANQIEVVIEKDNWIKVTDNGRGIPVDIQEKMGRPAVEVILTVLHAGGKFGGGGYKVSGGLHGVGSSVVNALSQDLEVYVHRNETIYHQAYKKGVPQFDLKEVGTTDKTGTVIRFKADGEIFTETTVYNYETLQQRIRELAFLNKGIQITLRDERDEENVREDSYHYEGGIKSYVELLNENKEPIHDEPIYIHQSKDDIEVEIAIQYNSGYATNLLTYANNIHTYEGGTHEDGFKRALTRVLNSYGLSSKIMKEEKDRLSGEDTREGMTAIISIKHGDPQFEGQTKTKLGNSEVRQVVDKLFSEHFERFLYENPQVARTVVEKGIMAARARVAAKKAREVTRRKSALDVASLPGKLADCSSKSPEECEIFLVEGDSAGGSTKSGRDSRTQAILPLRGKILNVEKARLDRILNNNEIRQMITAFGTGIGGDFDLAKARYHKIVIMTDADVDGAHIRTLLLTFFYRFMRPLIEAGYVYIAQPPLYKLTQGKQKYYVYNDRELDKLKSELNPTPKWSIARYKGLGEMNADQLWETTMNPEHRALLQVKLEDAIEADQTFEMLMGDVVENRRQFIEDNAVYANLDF
Assay [3] deals with Staphylococcus aureus. Description: Inhibition of Staphylococcus aureus topoisomerase-4 assessed as residual activity at 1 uM preincubated for 10 mins followed by ATP addition measured after 30 mins by purine nucleoside phosphorylase enzyme coupled spectrophotometric method relative to control.
Assay [4] relates to Staphylococcus aureus. In words: Growth inhibition of Staphylococcus aureus ATCC 25923 at 50 uM after 24 hrs by broth microdilution method relative to control. Conditions: ATCC 25923, 24 h, read-out: GI. In kind it is functional.
Assay [5] deals with Escherichia coli. In words: Growth inhibition of Escherichia coli ATCC 25922 at 50 uM after 24 hrs by broth microdilution method relative to control. Conditions: ATCC 25922, 24 h, read-out: GI. In kind it is functional.
A further assay deals with Pseudomonas aeruginosa. In words: Growth inhibition of Pseudomonas aeruginosa ATCC 27853 at 50 uM after 24 hrs by broth microdilution method relative to control. It is filed as functional. To be noted: ATCC 27853, 24 h, read-out: GI.
Assay [6] has as its system Enterococcus faecalis. In words: Growth inhibition of Enterococcus faecalis ATCC 29212 at 50 uM after 24 hrs by broth microdilution method relative to control. In kind it is functional. To be noted: ATCC 29212, 24 h, read-out: GI.
For assay [7], the system named is Escherichia coli. Description: Growth inhibition of tolC deficient Escherichia coli JW5503 at 50 uM after 24 hrs by broth microdilution method relative to control. In kind it is functional. Conditions: JW5503, 24 h, read-out: GI.
Assay [8] has as its system Escherichia coli. Description: Inhibition of Escherichia coli C-terminal His6-tagged topoisomerase-4 expressed in Escherichia coli BL21(DE3) assessed as residual activity at 1 uM preincubated for 10 mins followed by ATP addition measured after 30 mins by purine nucleoside phosphorylase enzyme coupled spectrophotometric method relative to control.
The target of assay [9] is DNA gyrase subunit B (Escherichia coli, UniProt P0AES6). In words: Inhibition of Escherichia coli DNA gyrase by supercoiling assay.
The target in assay [10] is DNA gyrase subunit B (Staphylococcus aureus) (UniProt P0A0K8). Description: Inhibition of Staphylococcus aureus DNA gyrase B assessed as residual activity at 1 uM preincubated for 10 mins followed by ATP addition measured after 30 mins by purine nucleoside phosphorylase enzyme coupled spectrophotometric method relative to control.
Chain of DNA gyrase subunit B (Staphylococcus aureus) (P0A0K8 2-644 limits assumed): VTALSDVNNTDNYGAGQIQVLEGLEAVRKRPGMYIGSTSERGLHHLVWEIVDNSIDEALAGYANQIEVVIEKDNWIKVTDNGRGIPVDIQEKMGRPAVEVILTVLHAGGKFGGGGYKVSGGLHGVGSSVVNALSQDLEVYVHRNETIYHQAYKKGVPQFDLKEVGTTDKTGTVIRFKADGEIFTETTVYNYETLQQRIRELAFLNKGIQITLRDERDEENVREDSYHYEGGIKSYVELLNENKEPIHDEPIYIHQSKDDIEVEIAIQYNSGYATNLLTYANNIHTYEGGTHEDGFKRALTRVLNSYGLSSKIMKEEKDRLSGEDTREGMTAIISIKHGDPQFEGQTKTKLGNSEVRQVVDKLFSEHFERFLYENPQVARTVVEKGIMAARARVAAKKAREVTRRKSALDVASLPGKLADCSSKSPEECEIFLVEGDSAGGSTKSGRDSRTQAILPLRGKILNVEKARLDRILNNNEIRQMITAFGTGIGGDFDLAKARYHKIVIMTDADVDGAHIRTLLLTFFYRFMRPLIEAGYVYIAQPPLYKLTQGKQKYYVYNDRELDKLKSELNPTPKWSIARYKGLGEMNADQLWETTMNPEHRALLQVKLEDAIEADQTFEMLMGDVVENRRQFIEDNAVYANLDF
Assay [11] in a line: Inhibition of Escherichia coli topoisomerase-4.
Assay [12] has as its system Staphylococcus aureus. Description: Antibacterial activity against Staphylococcus aureus. It is filed as functional.
For assay [13], the system named is Enterococcus faecalis. Description: Antibacterial activity against Enterococcus faecalis. In kind it is functional, organism-based.
Assay [14] in a line: Inhibition of Escherichia coli C-terminal His6-tagged topoisomerase-4 expressed in Escherichia coli BL21(DE3) preincubated for 10 mins followed by ATP addition measured after 30 mins by purine nucleoside phosphorylase enzyme coupled spectrophotometric method.
Assay [15] has as its system Staphylococcus aureus. In words: Antibacterial activity against Staphylococcus aureus ATCC 25923 after 18 hrs by broth microdilution method. In kind it is functional. Conditions: ATCC 25923, 18 h.
A short description of assay [16]: Inhibition of Staphylococcus aureus topoisomerase-4 assessed as residual activity preincubated for 10 mins followed by ATP addition measured after 30 mins by purine nucleoside phosphorylase enzyme coupled spectrophotometric method.
Assay [17] deals with Escherichia coli. In words: Antibacterial activity against tolC deficient Escherichia coli JW5503 after 18 hrs by broth microdilution method. In kind it is functional. Conditions: JW5503, 18 h.
Assay [18] relates to Enterococcus faecalis. Description: Antibacterial activity against Enterococcus faecalis ATCC 29212 after 18 hrs by broth microdilution method. In kind it is functional. To be noted: ATCC 29212, 18 h.
In a further assay the test system is HUVEC. In words: Cytotoxicity against HUVEC assessed as reduction in cell proliferation after 72 hrs by MTS assay. Conditions: Homo sapiens. In kind it is cell-based. The method, boiled down: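 MTS assay in HUVEC grown in Eagle's MEM with 2 mM L-glutamine, penicillin/streptomycin and 10% FBS, at 37 °C under 5% CO2. Cells seeded at 2000 per well, attached for 24 h, then exposed to six compound concentrations (0.5% DMSO final) for 72 h. Reagent added for 3 h before reading A490. IC50 derived against DMSO-treated cells; triplicate wells, two repeats.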

In brackets after ≈: the same amount, converted by molar mass.

`CC(C)Oc1cc(C(=O)N[C@@H](C)C(=O)O)ccc1NC(=O)c1cc(Br)c(Br)[nH]1`: the inhibition of growth at 50 µM in the assay on Escherichia coli [1] is -15%; in the assay with Staphylococcus aureus [4], -18%; in the assay on Escherichia coli [5], 0%; with Pseudomonas aeruginosa it was 10%; in the assay with Enterococcus faecalis [6], 70%; in the assay on Escherichia coli [7], 6%. Moreover, the results for the IC50 at DNA gyrase subunit B [2] and on DNA gyrase subunit B [9] were 5900 nM and 370 nM, respectively. Besides, the Activity stood at 98% in the assay on Staphylococcus aureus [3] and 78% with Escherichia coli [8].
Regarding `NCCOc1cc(C(=O)N[C@@H](Cc2ccccc2)C(=O)O)ccc1NC(=O)c1cc(Br)c(Br)[nH]1`, the inhibition of growth at 50 µM in the assay on Escherichia coli [1] was 9%; with Staphylococcus aureus [4] it was 20%; in the assay with Escherichia coli [5], 5%; in the assay with Pseudomonas aeruginosa, 21%; in the assay on Enterococcus faecalis [6], 34%; with Escherichia coli [7], -6%. The Activity with Staphylococcus aureus [3] came out at 98%; in the assay on Escherichia coli [8], 96%; in [10], 89%. This molecule registered an IC50 at DNA gyrase subunit B [9] of 370 nM.
On to `CNc1cc(F)cc2c1[nH]c1nc(Oc3cnc(C)nc3)nc(N3C[C@H]4CCN[C@H]4C3)c12`, for which the Ki in assay [11] was less than 0.1 nM. Besides, the MIC with Staphylococcus aureus [12] came to 0.06 µg/mL (≈ 0.138 µM).
`Cc1[nH]c(C(=O)Nc2ccc(C(=O)NCC(=O)O)cc2OC(C)C)c(Cl)c1Cl` had an MIC against Enterococcus faecalis [13] of 50 µM (≈ 21.4 µg/mL). This molecule also came in with an IC50 in assay [14] of 11000 nM.
Take `COC(=O)[C@H](C)NC(=O)c1ccc(NC(=O)c2[nH]c(C)c(Cl)c2Cl)c(OCCN)c1`: the inhibition of growth at 50 µM in the assay on Escherichia coli [1] was 47%; in the assay on Staphylococcus aureus [4], 82%; in the assay on Escherichia coli [5], 67%; in the assay on Pseudomonas aeruginosa, 35%; in the assay on Enterococcus faecalis [6], 100%; with Escherichia coli [7] it was 100%. For the same molecule, the IC50 came out at 390 nM against DNA gyrase subunit B [2], 3700 nM in assay [16] and 34 nM against DNA gyrase subunit B [9]. Also, the MIC90 came out at 50 µM (≈ 22.9 µg/mL) against Staphylococcus aureus [15], 25 µM (≈ 11.4 µg/mL) with Escherichia coli [17] and 25 µM (≈ 11.4 µg/mL) in the assay on Enterococcus faecalis [18]. Moreover, the Activity in the assay with Escherichia coli [8] stood at 89%.
Regarding `O=C(O)CNC(=O)c1ccc(NC(=O)c2cc(Br)c(Br)[nH]2)cc1OCc1ccccc1`, the IC50 is 39000 nM in assay [16] and 88 nM at DNA gyrase subunit B [9]. In addition, the inhibition of growth at 50 µM in the assay on Staphylococcus aureus [4] was 19%; with Escherichia coli [5], 10%; in the assay on Pseudomonas aeruginosa, -2%; in the assay on Enterococcus faecalis [6], 2%. The Activity was found to be 100% in the assay on Escherichia coli [8] and 79% in [10].
As for `Cc1[nH]c(C(=O)Nc2ccc(C(=O)N[C@@H](C)C(=O)O)cc2OC(C)C)c(Cl)c1Cl`, the inhibition of growth at 50 µM is -10% with Escherichia coli [1]; -21% in the assay on Staphylococcus aureus [4]; 0% with Escherichia coli [5]; 8% in the assay with Pseudomonas aeruginosa; 100% in the assay with Enterococcus faecalis [6]; 97% in the assay on Escherichia coli [7]. In addition, the IC50 at DNA gyrase subunit B [2] was 93 nM; in [16], 280 nM; in assay [14], 450 nM; at DNA gyrase subunit B [9], 38 nM. Further, the MIC90 is 50 µM (≈ 22.1 µg/mL) against Escherichia coli [17] and 3.13 µM (≈ 1.38 µg/mL) against Enterococcus faecalis [18].
`COc1cc([C@@H]2c3cc4c(cc3[C@@H](O[C@@H]3O[C@@H]5CO[C@@H](C)O[C@H]5[C@H](O)[C@H]3O)[C@H]3COC(=O)[C@H]23)OCO4)cc(OC)c1O` [ETOPOSIDE]: the IC50 with HUVEC turned out to be 5210 nM.
In the case of `CC(C)Oc1cc(NC(=O)c2cc(Br)c(Br)[nH]2)ccc1C(=O)NCC(=O)O`, the Activity in the assay on Staphylococcus aureus [3] was 96%; in [10] it was 85%. In addition, the inhibition of growth at 50 µM in the assay with Staphylococcus aureus [4] is 13%; in the assay with Escherichia coli [5] it was 9%; in the assay with Pseudomonas aeruginosa, -8%; with Enterococcus faecalis [6], 14%. Also, at DNA gyrase subunit B [9], the IC50 worked out at 400 nM.
